These results are taken from ChEMBL document CHEMBL2380302, “Synthesis of 3-O-propargylated betulinic acid and its 1,2,3-triazoles as potential apoptotic agents” (Eur J Med Chem, 2013).

Format in all cases: functional
For experiment [1], the system named is HL-60. Nature of the experiment: Cytotoxicity against human HL60 cells at 20 uM after 48 hrs by SRB assay. As to conditions: HL-60, 48 h, read-out: GI. In short, it runs like this: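 HL-60 suspension cells in RPMI-1640/MEM with 10% FCS at 37 °C in 5% CO2 were plated in 96 wells and exposed to compound for 48 h. Cells were fixed with 80% TCA and pelleted at 1500 rpm for 15 min. Staining used 0.4% SRB in 1% acetic acid for 30 min; dye was dissolved in 10 mM Tris base and OD read at 570/620 nm.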

The subject of experiment [2] is A549. Nature of the experiment: Cytotoxicity against human A549 cells at 20 uM after 48 hrs by SRB assay. To be noted: A549, 48 h, read-out: GI. Summed up:
(§1)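 Cells grown in RPMI-1640/MEM with 10% FCS and penicillin/streptomycin at 37 °C in 5% CO2. They adhered overnight in 96-well plates and were exposed to compound for 48 h. Cells were then fixed with ice-cold 50% TCA for 60 min and stained with 0.4% SRB in 1% acetic acid for 30 min. Dye was solubilised in 10 mM Tris base and OD read at 570 nm (reference 620 nm).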

The test system of experiment [3] is DU-145. Nature of the experiment: Cytotoxicity against human DU145 cells at 20 uM after 48 hrs by SRB assay. As to conditions: DU-145, 48 h, read-out: GI. Summed up: as §1
In experiment [4] the test system is SF-295. Nature of the experiment: Cytotoxicity against human SF295 cells at 20 uM after 48 hrs by SRB assay. To be noted: SF-295, 48 h, read-out: GI. In short, it runs like this:
as §1

Experiment [5] concerns HCT-15. Nature of the experiment: Cytotoxicity against human HCT15 cells at 20 uM after 48 hrs by SRB assay. To be noted: HCT-15, 48 h, read-out: GI. Summed up:
as §1

The test system of experiment [6] is PC-3. Nature of the experiment: Cytotoxicity against human PC3 cells at 20 uM after 48 hrs by SRB assay. To be noted: PC-3, 48 h, read-out: GI. In short, it runs like this: as §1
Experiment [7] concerns THP-1. Nature of the experiment: Cytotoxicity against human THP1 cells at 20 uM after 48 hrs by SRB assay. As to conditions: THP-1, 48 h, read-out: GI. In short, it runs like this: as §1
Experiment [8] has as its system HCT-15. Nature of the experiment: Cytotoxicity against human HCT15 cells at 1 uM after 48 hrs by SRB assay. To be noted: HCT-15, 48 h, read-out: GI.
The test system of experiment [9] is HEp-2. Nature of the experiment: Cytotoxicity against human Hep2 cells at 1 uM after 48 hrs by SRB assay. As to conditions: HEp-2, 48 h, read-out: GI.

As for `O=c1[nH]cc(F)c(=O)[nH]1` [FLUOROURACIL], the inhibition of growth at 20 µM in experiment [1] turned out to be 89%; in experiment [2], 75%; in experiment [3] it was 72%; in experiment [4], 73%; in experiment [5], 72%; in experiment [6], 64%. For the same molecule, the inhibition of growth at 20 µM in experiment [7] stood at 83%.

Turning to `CO[C@@]12[C@H](COC(N)=O)C3=C(C(=O)C(C)=C(N)C3=O)N1C[C@@H]1N[C@@H]12` [MITOMYCIN], the inhibition of growth at 1 µM is 76% in experiment [8] and 68% in experiment [9].
